Measurements reported in article PMC5807869 (ACS Medicinal Chemistry Letters, 2018).

Columns and labels:
[1] = Metabolic stability in human liver microsomes; format: in vitro ADME
[2] = Apparent passive permeability, RRCK; format: in vitro ADME, Canine
[3] = iv/po PK in rat; format: in vivo
Summary of the method: (§1)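 Each species study used two animals per dose. Clearance is the observed plasma clearance. The same studies also gave steady-state volume of distribution, half-life, oral bioavailability and percent renal clearance.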

[4] = Metabolic stability in human hepatocytes; format: in vitro ADME
[5] = molecular target: PDE5A1 (Homo sapiens, UniProt O76074); assay: Phosphodiesterase SPA assay, PDE5A1; format: biochemical; conditions: PDE5/2 selectivity
[6] = test system: broad spectrum BioPrint panel; assay: Broad spectrum BioPrint panel selectivity screening; conditions: no significant activities
[7] = Predicted human pharmacokinetics; conditions: predicted from in vitro and in vivo properties
[8] = iv/po PK in NHP; format: in vivo, Cynomolgus monkeys; conditions: male, cynomolgus monkey, plasma, 1 mg/kg
Summary of the method: as §1

In the case of `Cc1nn2c(-c3c(C)nn(C)c3-c3ccc(C(F)(F)F)cc3)nc(C)c2c(=O)[nH]1` [Compound 1], the CLint scaled [1] is reported as 16 mL/min/kg, the Papp ([2]; dog, MDCK) is reported as 23 ×10⁻⁶ cm/s and the “in vivo rat clearance profile” value [3] is reported as “not show any extra-hepatic clearance pathways”. For the same compound, the CLint scaled [4] was 18 mL/min/kg.
With `Cc1nn2c(-c3c(C)nn(C)c3-c3ccc(C(F)(F)F)cc3)nc(CO)c2c(=O)[nH]1` [Compound 2, 7-(1,3-dimethyl-5-(4-(trifluoromethyl)phenyl)-1H-pyrazol-4-yl)-5-(hydroxymethyl)-2-methylimidazo[5,1-f][1,2,4]triazin-4(3H)-one] the “selectivity over other phosphodiesterases (margin)” value [5] was at least 1000 fold, the “IC50 or EC50 in BioPrint panel” value [6] was over 10 µM and the “predicted human plasma clearance” value [7] was 2.9 mL/min/kg. For the same compound, the “predicted human t1/2” value [7] was 3.7 h, the “predicted human volume of distribution” value [7] was 0.9 L/kg and the CLint scaled [1] was under 8 mL/min/kg. The clearance [8] was 4 mL/min/kg, the “decrease of passive permeability relative to 1” value ([2]; RRCK Papp, 2 vs 1) was 3 fold and the CLint scaled [4] was under 0.36 mL/min/kg.
`Cc1nn2c(-c3c(CO)nn(C)c3-c3ccc(C(F)(F)F)cc3)nc(C)c2c(=O)[nH]1` [Compound 5] showed a CLint scaled [1] of under 8 mL/min/kg.
`Cc1nn2c(-c3c(CO)nn(C)c3-c3ccc(C(F)(F)F)cc3)nc(CO)c2c(=O)[nH]1` [Compound 6] showed a CLint scaled [1] of under 9.2 mL/min/kg.
